Rows were chosen to be rich in hits. Some 4.9% of all compounds tested hit in one or more screens of this group.
NPY2 pot ag = human NPY-Y2 potentiation or agonism, primary screen | cells expressing NPY-Y2, potentiator/agonist read-out | AID 1359 | P49146 | activation, % at 3.6 µM | 220,000 tested, 0.45% active; in the data active means activation above about 27%;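 further: cells stimulated with NPY near EC25 plus isoproterenol at EC100; 0% = vehicle plus submaximal agonist and 100% = vehicle plus saturating agonist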
Target sequence (P49146 whole entry, looked up): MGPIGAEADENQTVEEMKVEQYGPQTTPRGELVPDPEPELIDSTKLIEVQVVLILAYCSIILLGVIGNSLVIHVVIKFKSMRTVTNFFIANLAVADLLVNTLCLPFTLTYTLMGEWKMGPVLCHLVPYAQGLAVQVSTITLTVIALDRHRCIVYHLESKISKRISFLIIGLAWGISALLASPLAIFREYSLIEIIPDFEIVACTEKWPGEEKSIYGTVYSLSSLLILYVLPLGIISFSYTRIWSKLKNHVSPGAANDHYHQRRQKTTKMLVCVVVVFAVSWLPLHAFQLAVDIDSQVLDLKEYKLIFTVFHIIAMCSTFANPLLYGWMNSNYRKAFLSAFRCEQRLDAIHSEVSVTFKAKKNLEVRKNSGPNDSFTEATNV
WT yeast gro inh = growth inhibition of WT yeast, mitochondrial fusion screen | AID 1362 | inhibition, % at 10 µM | 190,000 tested, 2.1% active | mitochondrial fusion phenotypic screen, WT strain; in the data active means inhibition above about 58%; tested in S. cerevisiae
NPY-Y1 PAM-ag = potentiates or activates human NPY-Y1 receptor; NPY-Y1 expressing cells, potentiator/agonist activation; activation, % at 3.6 µM; 220,000 tested, 0.37% active; in the data active means activation above about 33%, passing the limit was not always enough;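 further: cells stimulated with NPY at EC10 then isoproterenol at EC100; 0% = low agonist plus stimulus and 100% = saturating agonist plus stimulus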
NPY Y2 blocker = antagonists of human neuropeptide Y receptor Y2. P49146. NPY-Y2 expressing cells, antagonist mode. inhibition, % at 2.7 µM. 140,000 tested, 0.99% active; in the data active means inhibition above about 17%;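 further: 0% = vehicle with agonist challenge and 100% = reference antagonist with challenge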
NPY-Y1 antag = antagonists of human neuropeptide Y receptor Y1; HEK293-CNG Y1 cells, membrane potential fluorescence; NPY at EC95, then isoproterenol; P25929; inhibition, % at 3.6 µM; AID 1040; 200,000 tested, 1% active;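 active means inhibition above the campaign mean inhibition of all tested compounds plus 3 SD, cut at about 20% in these data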;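 further: 0% = DMSO wells given NPY plus isoproterenol and 100% = isoproterenol alone without NPY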
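Material: HEK293 Y1/CNG channel cell line | Also added: NPY (25 nM), isoproterenol (1 µM), Ro 20-1724 (25 µM) | Compound: One concentration, 3.6 µM, in 0.4% DMSO | Schedule: 3 h dye uptake, 1 h room-temperature compound, 45 min post-isoproterenol | Signal: Membrane-potential fluorescent dye readout | Read-out: % inhibition of NPY effect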
RAM network inh = yeast RAM network inhibition; AID 868; inhibition, % at 50 µM; S. cerevisiae dse1pr::URA3 reporter, 5-FOA growth OD615, 2 d; analog-sensitive cbk1-as2 kinase mutant strain; 190,000 tested, 1.8% active;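 active means inhibition above a set limit, 3 SD over mean compound inhibition, cut at about 8.4% in these data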;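 further: 0% = DMSO-only wells with no growth and 100% = 10 µM 1-NA-PP1 full growth; inhibition rescues growth on 5-FOA so higher OD means more RAM inhibition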
NPY-Y1 antag ct = counter-screen for NPY-Y2 antagonists: human NPY-Y1 antagonism. shares compounds with NPY Y2 blocker. AID 1256. cell-based NPY-Y1 antagonism counterscreen. inhibition, % at 3.6 µM. 710 tested, 19% active; in the data active means inhibition above about 20%;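 further: cells challenged with NPY then isoproterenol with cAMP sensed through a CNG channel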
NPY2 antag conf = confirmation of human neuropeptide Y receptor Y2 antagonists; shares compounds with NPY Y2 blocker; HEK293 NPY-Y2 CNG channel, membrane potential fluorescence; inhibition, % at 2.8 µM; 710 tested, 32% active;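 active means mean inhibition of triplicate wells above the hit cutoff set in the primary screen, cut at about 17% in these data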;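 further: 0% = DMSO with NPY challenge and 100% = BIIE0246 high control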
The depositor's hits bear a star; / = no result given; + = active, no number.

SMILES	NPY2 pot ag	WT yeast gro inh	NPY-Y1 PAM-ag	NPY Y2 blocker	NPY-Y1 antag	RAM network inh	NPY-Y1 antag ct	NPY2 antag conf
CC1(C)CC(=O)C/C(=N\NC(=S)NCc2ccccc2)C1	8	-3	-1	/	-3	1	/	/
Cc1oc(C(=O)O)cc1CSCc1cc(C(=O)O)c(C)o1	7	-2	0	0	1	2	/	/
COc1ccc(-c2cc(C(=O)Nc3ccc(Cl)cc3Cl)c3ccccc3n2)cc1OC	-16	20	-29	124*	6	6	133*	+
CCn1c(C)[n+](CC)c2ccc(C(=O)N(C)c3ccccc3)cc21	5	6	-5	/	-1	1	/	/
CC(=O)Nc1ccc(NC(=O)COC(=O)c2ccc(C)s2)cc1	-8	7	-4	0	6	2	/	/
CNC(=S)N/N=C/c1ccccc1Cl	-2	5	-16	19*	4	0	2	1
Cc1ccc(SCCNC(=O)/C=C/c2ccc(Cl)cc2)cc1	-1	11	-23	19*	9	2	29*	39*
O=C(CNC(=O)c1ccco1)OCc1ccc(Cl)cc1	4	-1	-6	-1	-1	2	/	/
Cc1ccc(OCCNC(=O)/C=C/c2ccc([N+](=O)[O-])cc2)cc1C	-8	17	-28	18*	17	5	11	15
CCN(C(=O)CN1CCc2ccccc21)c1c(N)n(Cc2ccccc2)c(=O)[nH]c1=O	-14	7	11	/	-1	-1	/	/
O=C(Cc1ccccc1)CC1(O)C(=O)Nc2ccccc21 (configuration not stated)	24	-5	-16	3	3	1	/	/
COc1cccc(-c2cc(C(=O)Nc3ccc([N+](=O)[O-])cn3)c3ccccc3n2)c1	-5	-21	-25	26*	3	4	37*	52*
O=C(COc1ccccc1CNCc1ccccc1)Nc1ccccc1	-31	-2	-36	21*	19	2	14	25*
Cc1occc1C(=O)N1CCN(Cc2ccccc2)CC1	-11	6	3	4	-1	0	/	/
COC(=O)C1=C(C)NC(=O)CC1c1cccc(Cl)c1Cl (configuration not stated)	-2	11	-8	4	0	2	/	/
COc1ccc2nc(SCC(=O)Nc3ccccc3)[nH]c2c1	9	5	-21	2	8	4	/	/
Cc1nn(C(C)(C)C)c(OC(=O)c2ccc(Br)o2)c1Sc1ccccc1	10	12	8	18*	6	11*	5	16
Cc1cccc(NC(=S)N(CCN(C)C)Cc2cc3cc(C)cc(C)c3[nH]c2=O)c1	5	-2	-8	19*	17	2	14	27*
COC(=O)CSc1nnnn1-c1cccc2ccccc12	-6	48	-16	2	-1	0	/	/
COc1cccc(/C=C(/C#N)c2ccc(F)cc2)c1OCc1cccc(C(=O)O)c1	2	-41	14	4	4	1	/	/
CCOC(=O)c1c(C)oc2ccc(NS(=O)(=O)c3ccc4c5c(cccc35)C(=O)N4)cc12	-14	2	-45	27*	10	2	5	14
CCOC(=O)COc1cc([N+](=O)[O-])cc2cccnc12	2	-8	-2	/	3	2	/	/
O=[N+]([O-])c1cccc(S(=O)(=O)Nc2nc3ccccc3nc2Nc2cccc(S(=O)(=O)N3CCCCC3)c2)c1	3	-21	5	-1	0	4	/	/
Nn1c(CSc2nc3ccccc3o2)nnc1CSc1nc2ccccc2o1	-39	4	-65	17*	17	3	13	15
O=C(COc1ccc(Cl)cc1Cl)N/N=C/CCc1ccccc1	-26	-6	11	21*	1	2	3	8
SMILES	NPY2 pot ag	WT yeast gro inh	NPY-Y1 PAM-ag	NPY Y2 blocker	NPY-Y1 antag	RAM network inh	NPY-Y1 antag ct	NPY2 antag conf
CCn1c(SCC(=O)NCc2ccco2)nnc1C(C)C	9	1	16	23*	-5	0	0	1
O=C(NCc1ccccc1)c1cnc2n(c1=O)CCS2	-8	-3	-12	1	0	1	/	/
COc1ccc(-c2cc(C(=O)N3CCN(c4ccccc4)CC3)c3ccccc3n2)cc1	-16	36	-11	/	6	3	/	/
CCCC(=O)Nc1ccc(Sc2ccc([N+](=O)[O-])cc2)cc1	-2	16	16	2	-2	6	/	/
CCOC(=O)c1c(NC(C)=O)sc2c(OC)c(Br)ccc12	2	/	-33	3	2	5	/	/
COc1ccc(-c2n[nH]c3c2C(c2ccc(OC)c(OC)c2)N(c2ccccc2)C3=O)cc1 (configuration not stated)	-16	-6	-53	27*	13	9.1*	19	38*
Cc1ccccc1C1CCCN(Cc2nc(C3CC3)no2)C1 (configuration not stated)	5	5	1	/	4	0	/	/
COc1ccc(Nc2nc(N)c([N+](=O)[O-])c(NCCO)n2)cc1	24	/	20	/	/	/	/	/
Cc1nn(-c2ccccc2)c(C)c1/C=N/n1c(-c2ccccc2Br)n[nH]c1=S	-7	/	-15	/	/	/	/	/
O=C1OCC(Cn2c3ccccc3c3ccccc32)O1 (configuration not stated)	5	-22	3	3	-2	5	/	/
CCOC(=O)N1CCC(NC(=O)CSCc2nc(-c3cccc(OC)c3)oc2C)CC1	6	0	12	24*	-3	0	2	2
CCOC(=O)c1c(NC(=O)CSC2=NN3CCCC(=O)N=C3S2)sc2c1CCCCC2	7	11	0	19*	3	2	25*	43*
N/C(=N\OC(=O)C12CC3CC(CC(C3)C1)C2)c1cccnc1	1	-5	-9	10	2	0	/	/
CN(C)C(/C=C/Nc1cccc(Br)c1)=C(C#N)C#N	-3	2	-7	/	-1	2	/	/
CC1CCCN(C(=O)CSc2nnc(-c3c[nH]c4ccccc34)o2)C1 (configuration not stated)	-15	-8	-6	23*	8	2	6	6
COc1ccc(S(=O)(=O)N2CCC(CN3C(=O)c4cccc5cccc(c45)C3=O)CC2)cc1	-5	-6	-48	23*	6	5	8	15

Source: PubChem
